# Measured values published in ChEMBL document CHEMBL1926642, “Relevance of the C-5 position to schweinfurthin induced cytotoxicity” (2011).
# Columns and labels:
# Type in all cases: functional
# COLO 205 = assay: Growth inhibition of human COLO205 cells after 48 hrs by sulforhodamine B assay; settings: COLO 205, 48 h
# NCI-H226 = assay: Growth inhibition of human NCI-H226 cells after 48 hrs by sulforhodamine B assay; settings: NCI-H226, 48 h
# [1] = Growth inhibition of human Hs 578T cells after 48 hrs by sulforhodamine B assay
# SNB-75 = assay: Growth inhibition of human SNB75 cells after 48 hrs by sulforhodamine B assay; settings: SNB-75, 48 h
# ACHN = assay: Growth inhibition of human ACHN cells after 48 hrs by sulforhodamine B assay
# KM12 = assay: Growth inhibition of human KM12 cells after 48 hrs by sulforhodamine B assay; settings: KM12, 48 h
# K562 = assay: Growth inhibition of human K562 cells after 48 hrs by sulforhodamine B assay; settings: K562, 48 h
# OVCAR-5 = assay: Growth inhibition of human OVCAR5 cells after 48 hrs by sulforhodamine B assay; settings: OVCAR-5, 48 h
# NCI-H460 = assay: Growth inhibition of human NCI-H460 cells after 48 hrs by sulforhodamine B assay; settings: NCI-H460, 48 h
# RXF 393 = assay: Growth inhibition of human RXF393 cells after 48 hrs by sulforhodamine B assay; settings: RXF 393, 48 h
# A549 = assay: Growth inhibition of human A549 cells after 48 hrs by sulforhodamine B assay; settings: A549, 48 h
# UO-31 = assay: Growth inhibition of human UO31 cells after 48 hrs by sulforhodamine B assay; settings: UO-31, 48 h
# SK-MEL-28 = assay: Growth inhibition of human SK-MEL-28 cells after 48 hrs by sulforhodamine B assay; settings: SK-MEL-28, 48 h
# SW-620 = assay: Growth inhibition of human SW620 cells after 48 hrs by sulforhodamine B assay; settings: SW-620, 48 h
# T47D = assay: Growth inhibition of human T47D cells after 48 hrs by sulforhodamine B assay
# NCI-H522 = assay: Growth inhibition of human NCI-H522 cells after 48 hrs by sulforhodamine B assay; settings: NCI-H522, 48 h
# NCI-H23 = assay: Growth inhibition of human NCI-H23 cells after 48 hrs by sulforhodamine B assay; settings: NCI-H23, 48 h
# EKVX = assay: Growth inhibition of human EKVX cells after 48 hrs by sulforhodamine B assay
# HOP-62 = assay: Growth inhibition of human HOP62 cells after 48 hrs by sulforhodamine B assay; settings: HOP-62, 48 h
# SF-268 = assay: Growth inhibition of human SF268 cells after 48 hrs by sulforhodamine B assay; settings: SF-268, 48 h
# HCC 2998 = assay: Growth inhibition of human HCC2998 cells after 48 hrs by sulforhodamine B assay; settings: HCC 2998, 48 h
# HCT-15 = assay: Growth inhibition of human HCT15 cells after 48 hrs by sulforhodamine B assay; settings: HCT-15, 48 h
# SF-295 = assay: Growth inhibition of human SF295 cells after 48 hrs by sulforhodamine B assay; settings: SF-295, 48 h
# SK-OV-3 = assay: Growth inhibition of human SKOV3 cells after 48 hrs by sulforhodamine B assay; settings: SK-OV-3, 48 h
# BT-549 = assay: Growth inhibition of human BT549 cells after 48 hrs by sulforhodamine B assay; settings: BT-549, 48 h
# NCI-H322M = assay: Growth inhibition of human NCI-H322M cells after 48 hrs by sulforhodamine B assay
# HCT-116 = assay: Growth inhibition of human HCT116 cells after 48 hrs by sulforhodamine B assay; settings: HCT-116, 48 h
# U-251 = assay: Growth inhibition of human U251 cells after 48 hrs by sulforhodamine B assay; settings: U-251, 48 h
# RPMI-8226 = assay: Growth inhibition of human RPMI8226 cells after 48 hrs by sulforhodamine B assay; settings: RPMI-8226, 48 h
# HL-60(TB) = assay: Growth inhibition of human HL-60(TB) cells after 48 hrs by sulforhodamine B assay; settings: HL-60, 48 h
# Procedure, shortened: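 Run in the NCI 60 cell-line screen as the full 5-dose assay that follows initial single-dose testing; GI50 is read from the dose series.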
# CCRF-CEM = assay: Growth inhibition of human CCRF-CEM cells after 48 hrs by sulforhodamine B assay
# PC-3 = assay: Growth inhibition of human PC3 cells after 48 hrs by sulforhodamine B assay; settings: PC-3, 48 h
# [2] = read-out: pLC50 (the source's name) (converted)
smiles,measurement,setting,value
COCOc1cc(/C=C/c2cc(C=O)c3c(c2)C[C@@H]2C(C)(C)[C@H](O)CC[C@@]2(C)O3)cc(OC)c1C/C=C(\C)CCC=C(C)C,GI50,COLO 205,3.47 µM
same,LC50,COLO 205,51.3 µM
same,TGI,COLO 205; read-out: pTGI (converted),9.33 µM
same,GI50,NCI-H226,28.2 µM
same,LC50,NCI-H226,> 100 µM
same,TGI,NCI-H226; read-out: pTGI (converted),> 100 µM
same,GI50,[1],1740 nM
same,CC50,[1]; [2],> 100 µM
same,TGI,[1]; read-out: pTGI (converted),> 100 µM
same,GI50,SNB-75,1620 nM
same,LC50,SNB-75,> 100 µM
same,TGI,SNB-75; read-out: pTGI (converted),> 100 µM
same,GI50,ACHN,7.94 µM
same,LC50,ACHN,> 100 µM
same,TGI,ACHN; read-out: pTGI (converted),> 100 µM
same,GI50,KM12,7.94 µM
same,LC50,KM12,> 100 µM
same,TGI,KM12; read-out: pTGI (converted),75.9 µM
same,GI50,K562,4.37 µM
same,LC50,K562,> 100 µM
same,TGI,K562; read-out: pTGI (converted),47.9 µM
same,GI50,OVCAR-5,11.7 µM
same,LC50,OVCAR-5,> 100 µM
same,TGI,OVCAR-5; read-out: pTGI (converted),> 100 µM
same,GI50,NCI-H460,5.89 µM
same,LC50 (concentration killing 50% of cells),NCI-H460,> 100 µM
same,TGI,NCI-H460; read-out: pTGI (converted),> 100 µM
same,GI50,RXF 393,309 nM
same,LC50 (50% lethal concentration),RXF 393,12.3 µM
same,TGI,RXF 393; read-out: pTGI (converted),1320 nM
same,LC50,A549,> 100 µM
same,GI50,A549; read-out: GI50,7.8 µM
same,GI50,A549; read-out: pGI50 (converted),7.76 µM
same,TGI,A549; read-out: pTGI (converted),> 100 µM
same,GI50,UO-31,4.07 µM
same,LC50,UO-31,> 100 µM
same,TGI,UO-31; read-out: pTGI (converted),> 100 µM
same,GI50,SK-MEL-28,2950 nM
same,CC50,SK-MEL-28; [2],> 100 µM
same,TGI,SK-MEL-28; read-out: pTGI (converted),> 100 µM
same,GI50,SW-620,10.2 µM
same,LC50,SW-620,> 100 µM
same,TGI,SW-620; read-out: pTGI (converted),44.7 µM
same,GI50,T47D,13.5 µM
same,LC50,T47D,> 100 µM
same,TGI,T47D; read-out: pTGI (converted),> 100 µM
same,GI50,NCI-H522,18.2 µM
same,LC50,NCI-H522,> 100 µM
same,TGI,NCI-H522; read-out: pTGI (converted),> 100 µM
same,GI50,NCI-H23,11 µM
same,LC50,NCI-H23,> 100 µM
same,TGI,NCI-H23; read-out: pTGI (converted),> 100 µM
same,GI50,EKVX,5.5 µM
same,LC50 (50% lethal concentration),EKVX,> 100 µM
same,TGI,EKVX; read-out: pTGI (converted),> 100 µM
same,GI50,HOP-62,4.9 µM
same,LC50,HOP-62,> 100 µM
same,TGI,HOP-62; read-out: pTGI (converted),> 100 µM
same,GI50,SF-268,11 µM
same,LC50,SF-268,> 100 µM
same,TGI,SF-268; read-out: pTGI (converted),85.1 µM
same,GI50,HCC 2998,12.3 µM
same,LC50,HCC 2998,> 100 µM
same,TGI,HCC 2998; read-out: pTGI (converted),> 100 µM
same,GI50,HCT-15,3.31 µM
same,LC50,HCT-15,> 100 µM
same,TGI,HCT-15; read-out: pTGI (converted),51.3 µM
same,LC50,SF-295,> 100 µM
same,GI50,SF-295; read-out: GI50,1200 nM
same,GI50,SF-295; read-out: pGI50 (converted),1200 nM
same,TGI,SF-295; read-out: pTGI (converted),4.37 µM
same,GI50,SK-OV-3,41.7 µM
same,LC50,SK-OV-3,> 100 µM
same,TGI,SK-OV-3; read-out: pTGI (converted),> 100 µM
same,GI50,BT-549,3.89 µM
same,LC50,BT-549,> 100 µM
same,TGI,BT-549; read-out: pTGI (converted),63.1 µM
same,GI50,NCI-H322M,89.1 µM
same,LC50,NCI-H322M,> 100 µM
same,TGI,NCI-H322M; read-out: pTGI (converted),> 100 µM
same,GI50,HCT-116,6.61 µM
same,LC50,HCT-116,> 100 µM
same,TGI,HCT-116; read-out: pTGI (converted),35.5 µM
same,GI50,U-251,1740 nM
same,LC50,U-251,> 100 µM
same,TGI,U-251; read-out: pTGI (converted),60.3 µM
same,GI50,RPMI-8226,1170 nM
same,LC50,RPMI-8226,> 100 µM
same,TGI,RPMI-8226; read-out: pTGI (converted),> 100 µM
same,GI50,HL-60(TB),3.55 µM
same,CC50,HL-60(TB); [2],> 100 µM
same,TGI,HL-60(TB); read-out: pTGI (converted),60.3 µM
same,GI50,CCRF-CEM,4.37 µM
same,LC50,CCRF-CEM,> 100 µM
same,TGI,CCRF-CEM; read-out: pTGI (converted),> 100 µM
same,GI50,PC-3,8.13 µM
same,CC50,PC-3; [2],> 100 µM
same,TGI,PC-3; read-out: pTGI (converted),> 100 µM
